The list is not random: actives were taken first. Their share in the collection is about 3.9%.
TAAR1 ag – agonists of human TAAR1. CHO RD-HGA16 TAAR1, Fluo-8 calcium fluorescence; vehicle wells 0%, saturating PEA agonist 100%. activation, % at 3 µM. hit rate 0.99% among 360,000. AID 624467;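 active means activation above the mean activation of all test compounds in the run plus 3 SD, cut at about 38% in these data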
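Test system: RD-HGA16 (CHO) cells co-expressing Gα16 and hTAAR1 / Benchmarks: DMSO vehicle as 0%, PEA at EC100 as 100% / Repeats: no replicates (n 1) / Measure: % activation from peak over basal fluorescence ratio, DMSO-to-PEA scaled / Timing: 17-24 h plating, Fluo-8 75 min 37 °C, 30 min RT / Technique: kinetic Fluo-8 calcium fluorescence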
HTR2A ag – agonists of mouse serotonin 5-HT2A receptor (HTR2A) | hit rate 0.66% among 360,000 | activation, % at 7.6 µM | CHO-K1 mHTR2A beta-arrestin complementation, luminescence; percent of 30 µM serotonin response | AID 624169 | P35363;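 active means activation above a run cutoff, the mean activation of all tested compounds plus 3 SD, cut at about 14% in these data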
Target sequence (P35363 whole entry, looked up): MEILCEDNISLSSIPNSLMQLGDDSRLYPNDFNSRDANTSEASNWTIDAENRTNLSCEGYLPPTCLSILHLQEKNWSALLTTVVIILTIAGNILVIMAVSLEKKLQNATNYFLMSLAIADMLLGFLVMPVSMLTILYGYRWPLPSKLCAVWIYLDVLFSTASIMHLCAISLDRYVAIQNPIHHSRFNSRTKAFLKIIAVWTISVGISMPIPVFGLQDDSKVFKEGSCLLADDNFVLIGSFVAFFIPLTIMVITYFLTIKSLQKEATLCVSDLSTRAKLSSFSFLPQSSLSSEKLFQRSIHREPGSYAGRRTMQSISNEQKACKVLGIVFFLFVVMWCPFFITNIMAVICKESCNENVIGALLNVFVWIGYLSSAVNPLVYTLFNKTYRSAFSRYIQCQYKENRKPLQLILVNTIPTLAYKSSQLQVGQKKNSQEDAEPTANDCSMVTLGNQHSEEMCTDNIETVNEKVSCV
CHRM1 antagonist – human CHRM1 antagonism; P11229; CHO-K1 hM1, Fluo-8 calcium fluorescence, ACh EC80 antagonist; inhibition, % at 3 µM; hit rate 1.3% among 360,000;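 active means percent inhibition above its own plate's cutoff, namely the mean of that plate's compound wells plus 3 SD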;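 further: peak over basal fluorescence ratio during 140 s after agonist addition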
CHRM1 PAM – positive allosteric modulators of human M1 muscarinic receptor. P11229. CHO-K1 hM1, Fluo-8 calcium fluorescence, ACh EC20; 0% = ACh EC20, 100% = maximal ACh. activation, % at 3 µM. hit rate 0.088% among 360,000; in the data active means activation above about 19%, passing the limit was not always enough
CHRM1 agonist – human M1 muscarinic receptor agonism | hit rate 0.33% among 360,000 | CHO-K1 hM1, Fluo-8 calcium fluorescence, agonist mode; 0% DMSO, 100% acetylcholine EC100 | activation, % at 3 µM;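 active means activation above the run's mean compound activation plus 3 SD, cut at about 16% in these data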;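 further: peak over basal fluorescence ratio within a 140 s kinetic read after compound addition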
TAAR1 antagonist – antagonists of human TAAR1; hit rate 1.5% among 360,000; CHO RD-HGA16 TAAR1, Fluo-8 calcium fluorescence, antagonist; inhibition, % at 3 µM; AID 624466;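 active means inhibition above a per-plate cutoff, the mean inhibition of test compounds on that plate plus 3 SD, cut at about 49% in these data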
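Test system – hTAAR1-expressing CHO RD-HGA16 cells, Gα16-coupled · Reagent – β-PEA at EC80 concentration, post-compound challenge · Compound dosing – 3 µM, single point · Timing – 140 s kinetic read after compound, 140 s after agonist · Detection – Fluo-8 intracellular calcium dye fluorescence, real-time kinetic reads · Control set – DMSO and EC80 PEA controls · Repeats – n of 1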
OPRM1 ag – counter-screen for mouse HTR2A agonists: human mu opioid receptor agonists. shares compounds with HTR2A ag. U2OS OPRM1 beta-arrestin PathHunter, luminescence; DMSO 0%, DAMGO 9.3 µM 100%. activation, % at 9.3 µM. hit rate 5.3% among 2,300. AID 624380;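 active means mean activation above the mean of DMSO-only wells plus 3 SD, cut at about 0.5% in these data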
m5-HT2A ag conf – confirmation of mouse HTR2A serotonin receptor agonists | shares compounds with HTR2A ag | CHO-K1 PathHunter beta-arrestin recruitment, luminescence; DMSO 0%, 30 µM serotonin 100% | activation, % at 7.6 µM | hit rate 19% among 2,300;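 active means mean activation across triplicates above the hit threshold derived in the original primary screen, cut at about 15% in these data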
Numbers stand for hits; - = inactive; . = no result given.

SMILES | TAAR1 ag | HTR2A ag | CHRM1 antagonist | CHRM1 PAM | CHRM1 agonist | TAAR1 antagonist | OPRM1 ag | m5-HT2A ag conf
COc1ccccc1-n1c(=O)c2c3c(sc2n2c(SC(C)C)nnc12)CCC3 | - | 16 | - | - | - | - | - | -
COc1ccc(S(=O)(=O)N2CN3CCN(C3)C2)cc1OC | - | - | - | - | - | - | . | .
Nc1ccc2c(c1)OC1(CCCC1)O2 | - | - | - | - | - | - | . | .
Cc1cc2c(c(=O)n1Cc1ccccn1)C(C(C)C)C(C#N)=C(N)O2 (stereo unspecified) | - | - | - | - | - | - | . | .
Cc1ccc(S(=O)(=O)N2CCOCC2)cc1NC(=O)CNCc1cccnc1 | - | 28.0 | - | - | - | - | - | 75.1
O=C(CCc1nnc(CCc2c[nH]c3ccccc23)o1)NC1CCC1 | - | - | - | - | - | - | . | .
Cn1nccc1C(=O)Nc1nnc(C2CC2)s1 | - | 15 | - | - | - | - | - | -
Cc1cc2nc(C)c(=O)n(C)c2cc1C | - | - | - | - | - | - | . | .
Cn1nc(-c2ccc(Cl)cc2)cc1NC(=O)CSCC(=O)O | - | - | - | - | - | - | . | .
COC(=O)[C@H]1C[C@H](OC(=O)NCC2CCCCC2)[C@@]2(O)CN(S(=O)(=O)c3ccc(C)cc3)CC2[C@H]1C(=O)OC (stereo partly specified) | - | - | - | - | - | - | . | .
COc1ccc(NC(=S)NNC(=O)COc2ccc(Cl)cc2Cl)cc1 | - | - | - | - | - | - | . | .
CN(C(=O)COC(=O)c1cncc(Br)c1)C1CCCCC1 | - | 19 | - | - | - | - | - | -
COc1cc(C#Cc2ccc3cc(CCO)oc(=O)c3c2)cc(OC)c1 | - | 17 | - | - | - | - | - | -
Cc1ccc(S(=O)(=O)N2CCN(C(=O)CSCc3ccc(C(C)C)cc3)CC2)cc1 | - | 15 | - | - | - | - | - | -
C=C(C)c1cccc(C(C)(C)NC(=O)N2CCC(C)CC2)c1 | - | 19 | - | - | - | - | - | -
O=C(c1ccco1)N1CCN(c2c(-c3ccccc3)c3cc(Cl)ccc3[nH]c2=O)CC1 | - | 52.4 | - | - | - | - | 1.3 | 23.6
COc1c(F)c(F)c(C(=O)O)c(Nc2ccc(C)cc2C)c1F | - | - | - | - | - | - | . | .
COc1ccc(N(CC(=O)N/N=C(\C)c2ccc(OC)c(OC)c2)S(=O)(=O)c2ccccc2)cc1 | - | - | - | - | - | - | . | .
COc1ccc(CC(=O)N[C@@H]2c3cc(OC)c(OC)cc3C[C@H]2O)cc1 | - | 18 | - | - | - | - | - | -
Cc1ccc(S(=O)(=O)N2CCOCC2)cc1NC(=O)COC(=O)c1ccc2c(c1)OCCO2 | - | 17.1 | - | - | - | - | - | -
COc1ccc([C@H]2C(C(=O)O)=C[C@@H](C(C)(C)C)N2S(=O)(=O)c2ccccc2)cc1 | - | - | - | - | - | - | . | .
CCN(CC)CCn1c(NC(=O)c2ccc(C)cc2)nc2ccccc21 | - | 25 | - | - | - | - | . | -
CN(CC(=O)Nc1ccc(F)c(F)c1F)C(=O)CN1C(=O)C2CCCCC2C1=O (stereo unspecified) | - | 15 | - | - | - | - | - | -
NC(=O)c1ncn([C@@H]2O[C@H](C(=O)N[C@H](Cc3c[nH]c4ccccc34)C(=O)N3CCN(CC(=O)N4CCCC4)CC3)[C@@H](O)[C@H]2O)n1 | - | . | . | . | . | - | . | .
CCS(=O)(=O)Nc1ccc(-c2cc(-c3ccccc3)c3cc(C)ccc3n2)cc1 | - | 15 | - | - | - | - | - | -
CCCc1nc2nc(C)c(NS(=O)(=O)c3ccc(CC(C)C)cc3)c(=O)n2[nH]1 | - | 16.1 | - | - | - | - | - | -
